Results pooled from the literature.
Protocols differ between the studies behind these lines.
Target: Mitogen-activated protein kinase kinase kinase 7 (MAP3K7, Homo sapiens, UniProt O43318)
One construct used (O43318 1-606): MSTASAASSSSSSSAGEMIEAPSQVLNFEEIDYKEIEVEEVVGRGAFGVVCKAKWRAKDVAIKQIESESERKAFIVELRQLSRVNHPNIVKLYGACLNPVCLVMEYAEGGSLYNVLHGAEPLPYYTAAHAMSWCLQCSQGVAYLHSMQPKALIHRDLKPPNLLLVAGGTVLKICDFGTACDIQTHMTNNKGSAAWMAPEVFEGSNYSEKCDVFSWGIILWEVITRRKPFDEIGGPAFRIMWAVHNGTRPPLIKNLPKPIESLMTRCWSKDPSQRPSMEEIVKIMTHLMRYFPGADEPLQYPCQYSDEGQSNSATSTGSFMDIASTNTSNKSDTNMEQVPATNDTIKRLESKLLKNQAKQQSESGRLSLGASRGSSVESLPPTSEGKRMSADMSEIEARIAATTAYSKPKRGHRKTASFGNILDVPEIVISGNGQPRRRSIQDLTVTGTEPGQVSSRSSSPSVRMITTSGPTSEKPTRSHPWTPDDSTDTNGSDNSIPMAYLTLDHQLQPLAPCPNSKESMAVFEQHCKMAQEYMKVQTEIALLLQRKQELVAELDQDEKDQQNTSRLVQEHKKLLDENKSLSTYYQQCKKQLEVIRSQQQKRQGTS

c1cncc(-c2cccc(Nc3nccc(NC4CCCCC4)n3)c2)c1
remaining binding (binding; competition with immobilised ligand; 10 µM): 19%

CC(=O)N1CCC(c2ccc(C(=O)NC3=NCCN3)cc2C(F)(F)F)CC1
remaining binding (cell-free assay; competition with immobilised ligand; 1 µM): 100%

CC1CCCN1c1nccc(-c2cnn3ncccc23)n1 (stereo not shown)
remaining binding (binding; 1 µM): 100%

C[C@@H](c1ccc(-n2cnc3c(N)ncnc32)cc1)N1CCc2nn(C)c(Cc3ccccc3)c2C1=O
remaining binding (binding; competition with immobilised ligand; 0.1 µM): 32%

CC1=C(C#N)[C@@H](c2ccc3[nH]nc(C)c3c2)C(C#N)=C(c2ccc(Cl)cc2)N1
remaining binding (cell-free assay; competition with immobilised ligand; 1 µM): 100%

O=C(c1ccc(Nc2ncc(Cl)c(-c3cc4ccccc4s3)n2)cc1)N1CCC(N2CCCC2)CC1
remaining binding (binding; competition with immobilised ligand; 1 µM): 3.6%

CNC(=O)[C@@H]1CC[C@@H](n2c(-c3ccc4cnccc4c3)nc3ccc(C(=O)NCc4cccc(C(N)=O)c4)cc32)C1
remaining binding (binding; competition with immobilised ligand; 1 µM): 100%

CN(CCCC(F)(F)F)c1nccc(-c2cnn3ncccc23)n1
remaining binding (binding; 1 µM): 85%

Cc1noc([C@H]2C[C@@H](c3ccc(C(F)(F)F)cc3)CN(C(=O)N3CCS(=O)(=O)C3)C2)n1
remaining binding (cell-free assay; competition with immobilised ligand; 1 µM): 100%

O=C(NCC1CCOCC1)c1n[nH]cc1NC(=O)c1c(F)cccc1F
remaining binding (binding; competition with immobilised ligand; 1 µM): 73%

CCN1CCN(Cc2ccc(C(=O)Nc3ccc(C)c(Oc4ccc5c(c4)CC(=O)N5)c3)cc2C(F)(F)F)CC1
remaining binding (binding; competition with immobilised ligand; 1 µM): 7.6%

Cc1cnn2ncc(-c3ccnc(N(C)C)n3)c2c1
remaining binding (binding; 1 µM): 77%

FC(F)(F)Oc1cccc(-c2cnc3ccc(-c4ccncc4)nn23)c1
remaining binding (binding; competition with immobilised ligand; 5 µM): 34%

CC(C)(O)c1cncc(-c2nc3ccc(F)cc3n2C2CC2)c1
remaining binding (cell-free assay; competition with immobilised ligand; 1 µM): 100%

O=C(c1ccc(Nc2ncc(Cl)c(-c3ccc(Cl)s3)n2)cc1)N1CCC(N2CCCC2)CC1
remaining binding (binding; competition with immobilised ligand; 1 µM): 0%

F[C@@H]1CCN(c2nccc(-c3cnn4ncccc34)n2)C1
remaining binding (binding; 1 µM): 100%

COc1ncc2cc3ccccc3nc2c1C#N
remaining binding (cell-free assay; competition with immobilised ligand; 5 µM): 92%

C[C@@H]1CCN(c2nccc(-c3cnn4ncccc34)n2)C1
remaining binding (binding; 1 µM): 81%

NS(=O)(=O)c1cc(NC(=O)C2(c3ccccc3Cl)CC2)ccc1Oc1cccc(Cl)c1
remaining binding (cell-free assay; competition with immobilised ligand; 1 µM): 98%

CN(C)c1nccc(-c2cnn3ncccc23)n1
remaining binding (binding; 1 µM): 97%

O=C(c1ccc(Nc2nccc(-c3cc4ccccc4s3)n2)cc1)N1CCC(N2CCCC2)CC1
remaining binding (binding; competition with immobilised ligand; 1 µM): 7.2%

NS(=O)(=O)c1cc(NC(=O)Cc2ccccc2)ccc1Oc1cccc(Cl)c1
remaining binding (cell-free assay; competition with immobilised ligand; 1 µM): 75%
